Data published in ChEMBL document CHEMBL1155058, “N-Arylmethyl substituted iminoribitol derivatives as inhibitors of a purine specific nucleoside hydrolase” (Bioorg Med Chem, 2008).

Experiment: Inhibition of Trypanosoma vivax IAG-NH expressed in Escherichia coli WK6 cells
Method in brief: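 Recombinant N-terminal His6-tagged enzyme, purified by Ni-NTA affinity and Superdex-200 gel filtration, concentration per monomer from ε280 47752 M-1cm-1. […] Initial rates fitted to competitive inhibition equation.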

Compound	Ki [nM]
COc1ccc(CN2C[C@H](O)[C@H](O)[C@H]2CO)cn1	32000
OC[C@@H]1[C@@H](O)[C@@H](O)CN1Cc1ccc(-n2cccc2)cc1	1000
OC[C@@H]1[C@@H](O)[C@@H](O)CN1Cc1ccccc1	59000
OC[C@@H]1[C@@H](O)[C@@H](O)CN1Cc1nccc2ccccc12	750
O=[N+]([O-])c1ccc(CN2C[C@H](O)[C@H](O)[C@H]2CO)cc1	7500
OC[C@@H]1[C@@H](O)[C@@H](O)CN1Cc1cccc(-n2cccc2)c1	3400
OC[C@@H]1[C@@H](O)[C@@H](O)CN1Cc1ccc2ccccc2c1	2000
OC[C@@H]1[C@@H](O)[C@@H](O)CN1Cc1ccnc2ccccc12	29000
OC[C@@H]1[C@@H](O)[C@@H](O)CN1Cc1ccc2cccnc2c1	720
OC[C@@H]1[C@@H](O)[C@@H](O)CN1Cc1cnc2ccccc2c1	20000
Cc1nc(-c2ccccc2)ncc1CN1C[C@H](O)[C@H](O)[C@H]1CO	43000
N#Cc1ccc(CN2C[C@H](O)[C@H](O)[C@H]2CO)cc1	26000
OC[C@@H]1[C@@H](O)[C@@H](O)CN1Cc1ccncc1	20000
Cn1nnc2cc(CN3C[C@H](O)[C@H](O)[C@H]3CO)ccc21	720
Nc1ncccc1CN1C[C@H](O)[C@H](O)[C@H]1CO	120000
OC[C@@H]1[C@@H](O)[C@@H](O)CN1Cc1ccc(-n2cncn2)cc1	1200
Cn1c(CN2C[C@H](O)[C@H](O)[C@H]2CO)nc2ccccc21	2100
COc1cccc2c(CN3C[C@H](O)[C@H](O)[C@H]3CO)c[nH]c12	2300
N#Cc1cccc(CN2C[C@H](O)[C@H](O)[C@H]2CO)c1	3800
O=[N+]([O-])c1cccc(CN2C[C@H](O)[C@H](O)[C@H]2CO)c1	23000
Cc1nn(-c2ccccc2)nc1CN1C[C@H](O)[C@H](O)[C@H]1CO	63
OC[C@@H]1[C@@H](O)[C@@H](O)CN1Cc1ccc(-n2cccn2)cc1	1200
OC[C@@H]1[C@@H](O)[C@@H](O)CN1Cc1c[nH]c2c(O)ncnc12	4.4
OC[C@@H]1[C@@H](O)[C@@H](O)CN1Cc1ccc2cccc(O)c2n1	1000
OC[C@@H]1[C@@H](O)[C@@H](O)CN1Cc1ccc2ccccc2n1	180
OC[C@@H]1[C@@H](O)[C@@H](O)CN1Cc1c[nH]c2ccccc12	12000
Nc1ncnc2c(CN3C[C@H](O)[C@H](O)[C@H]3CO)c[nH]c12	4.1
OC[C@@H]1[C@@H](O)[C@@H](O)CN1Cc1ccc(I)cc1	4300
OC[C@@H]1[C@@H](O)[C@@H](O)CN1Cc1cccc2cccnc12	10.8
